Assay results published in ChEMBL document CHEMBL3877308, “Design, synthesis and in vitro biological evaluation of oligopeptides targeting E. coli type I signal peptidase (LepB)” (Bioorg Med Chem, 2017).
Values after ≈ are worked out from the molar mass of the structure shown.

Assays:
[1] = biological target: Signal peptidase I (Escherichia coli K-12) (UniProt P00803); assay: (§1) Inhibition of full length Escherichia coli His6-tagged LepB expressed in Escherichia coli C43(DE3) assessed as residual activity at 0.0244 uM using dabcyl-VEVGGTATAGAFSRPGLE-(EDANS) as substrate preincubated for 10 mins followed by substrate addition measured for 2 hrs by FRET assay relative to control
Signal peptidase I (Escherichia coli K-12), sequence (P00803 whole entry): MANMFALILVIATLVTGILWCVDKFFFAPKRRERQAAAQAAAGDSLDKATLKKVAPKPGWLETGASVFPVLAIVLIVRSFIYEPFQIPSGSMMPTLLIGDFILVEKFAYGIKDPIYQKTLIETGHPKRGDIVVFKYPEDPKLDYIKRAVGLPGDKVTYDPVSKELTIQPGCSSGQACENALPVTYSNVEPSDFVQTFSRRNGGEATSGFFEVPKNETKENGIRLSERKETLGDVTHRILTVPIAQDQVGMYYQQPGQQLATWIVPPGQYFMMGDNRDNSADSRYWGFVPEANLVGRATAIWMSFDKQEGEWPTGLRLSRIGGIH
Outline: (§2)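 Enzyme came from the membrane fraction, extracted with 1% reduced Triton X-100 and purified by metal-chelation chromatography in 0.5% detergent. FRET pair was dabcyl acceptor and EDANS donor. EcLepB (final about 50 nM) was pre-incubated with compound 10 min at 22 °C. Reaction was then run with 8 µM substrate, following the linear fluorescence increase at 22 °C for 2 h.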

[2] = tested on: Pseudomonas aeruginosa; assay: Antibacterial activity against wild type Pseudomonas aeruginosa PAO750 harboring efflux defective mutant after 16 to 20 hrs by broth microdilution assay; assay type: functional
Outline: (§3)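 Broth microdilution MIC in cation-adjusted Mueller-Hinton II medium, following EUCAST and CLSI guidelines; tested on a panel of Gram-negative strains plus S. aureus ATCC 29213 (wild-type).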

[3] = biological target: Signal peptidase I (Escherichia coli K-12) (UniProt P00803); assay: Inhibition of full length Escherichia coli His6-tagged LepB expressed in Escherichia coli C43(DE3) assessed as residual activity at 25 uM using dabcyl-VEVGGTATAGAFSRPGLE-(EDANS) as substrate preincubated for 10 mins followed by substrate addition measured for 2 hrs by FRET assay relative to control; outline: as §2
[4] = tested on: Escherichia coli; assay: Antibacterial activity against Escherichia coli D22 harboring lpxC mutant after 16 to 20 hrs by broth microdilution assay; assay type: functional; outline: as §3
[5] = biological target: Signal peptidase I (Escherichia coli K-12) (UniProt P00803); assay: as §1, with “6.25” for “0.0244”; outline: as §2
[6] = tested on: Staphylococcus aureus; assay: Antibacterial activity against wild type Staphylococcus aureus ATCC 29213 after 16 to 20 hrs by broth microdilution assay; assay type: functional
Outline: (§4)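 MIC by broth microdilution in cation-adjusted Mueller-Hinton II medium, following EUCAST and CLSI guidelines; panel of Gram-negative strains plus S. aureus ATCC 29213.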

[7] = biological target: Signal peptidase I (Escherichia coli K-12) (UniProt P00803); assay: as §1, with “12.5” for “0.0244”; outline: as §2
[8] = biological target: Signal peptidase I (Escherichia coli K-12) (UniProt P00803); assay: as §1, with “1.56” for “0.0244”; outline: as §2
[9] = tested on: Escherichia coli; assay: Antibacterial activity against wild type Escherichia coli ATCC 25922 after 16 to 20 hrs by broth microdilution assay; assay type: functional; outline: as §4
[10] = biological target: Signal peptidase I (Escherichia coli K-12) (UniProt P00803); assay: as §1, with “0.195” for “0.0244”; outline: as §2
[11] = tested on: Acinetobacter baumannii; assay: Antibacterial activity against wild type Acinetobacter baumannii ATCC 19606 after 16 to 20 hrs by broth microdilution assay; assay type: functional; outline: as §4
[12] = biological target: Signal peptidase I (Escherichia coli K-12) (UniProt P00803); assay: Inhibition of full length Escherichia coli His6-tagged LepB expressed in Escherichia coli C43(DE3) at 100 uM using dabcyl-VEVGGTATAGAFSRPGLE-(EDANS) as substrate preincubated for 10 mins followed by substrate addition measured for 2 hrs by FRET assay relative to control; outline: as §2
[13] = tested on: Pseudomonas aeruginosa; assay: Antibacterial activity against wild type Pseudomonas aeruginosa PAO1 after 16 to 20 hrs by broth microdilution assay; assay type: functional; outline: as §4
[14] = biological target: Signal peptidase I (Escherichia coli K-12) (UniProt P00803); assay: Inhibition of full length Escherichia coli His6-tagged LepB expressed in Escherichia coli C43(DE3) assessed as residual activity at 50 uM using dabcyl-VEVGGTATAGAFSRPGLE-(EDANS) as substrate preincubated for 10 mins followed by substrate addition measured for 2 hrs by FRET assay relative to control; outline: as §2
[15] = biological target: Signal peptidase I (Escherichia coli K-12, UniProt P00803); assay: Inhibition of full length Escherichia coli His6-tagged LepB expressed in Escherichia coli C43(DE3) using dabcyl-VEVGGTATAGAFSRPGLE-(EDANS) as substrate preincubated for 10 mins followed by substrate addition measured for 2 hrs by FRET assay
Signal peptidase I, sequence (P00803 whole entry): as above
Outline: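 Enzyme extracted from the membrane fraction with 1% reduced Triton X-100 and purified by metal-chelation chromatography in 0.5% detergent. Enzyme (final ~50 nM) was pre-incubated with compound for 10 min at 22 °C. The linear rise in EDANS donor fluorescence (dabcyl acceptor) was then followed at 22 °C for 2 h. IC50 came from non-linear regression of sigmoidal rate-versus-concentration curves.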

[16] = tested on: Escherichia coli; assay: Antibacterial activity against Escherichia coli CH3130 harboring tolC deletion mutant after 16 to 20 hrs by broth microdilution assay; assay type: functional; outline: as §3
[17] = Cytotoxicity against human HepG2 cells assessed as reduction in cell viability after 72 hrs by fluorescein diacetate dye based fluorometric microculture assay; assay type: toxicity
Outline: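 FMCA on HepG2 cells read at 72 h. Survival index (%) is fluorescence in test wells as percent of control cultures, with blank values subtracted. IC50 was obtained by non-linear regression of log concentration-effect curves.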

[18] = biological target: Signal peptidase I (Escherichia coli K-12) (UniProt P00803); assay: as §1, with “3.13” for “0.0244”; outline: as §2
[19] = tested on: Klebsiella pneumoniae; assay: Antibacterial activity against wild type Klebsiella pneumoniae […] after 16 to 20 hrs by broth microdilution assay; assay type: functional; outline: as §4
[20] = biological target: Signal peptidase I (Escherichia coli K-12) (UniProt P00803); assay: Inhibition of full length Escherichia coli His6-tagged LepB expressed in Escherichia coli C43(DE3) assessed as residual activity at 100 uM using dabcyl-VEVGGTATAGAFSRPGLE-(EDANS) as substrate preincubated for 10 mins followed by substrate addition measured for 2 hrs by FRET assay relative to control; outline: as §2
[21] = biological target: Signal peptidase I (Escherichia coli K-12) (UniProt P00803); assay: as §1, with “0.781” for “0.0244”; outline: as §2
[22] = biological target: Signal peptidase I (Escherichia coli K-12) (UniProt P00803); assay: as §1, with “0.0488” for “0.0244”; outline: as §2
[23] = biological target: Signal peptidase I (Escherichia coli K-12) (UniProt P00803); assay: as §1, with “0.0977” for “0.0244”; outline: as §2
[24] = biological target: Signal peptidase I (Escherichia coli K-12) (UniProt P00803); assay: as §1, with “0.391” for “0.0244”; outline: as §2
[25] = biological target: Signal peptidase I (Escherichia coli K-12) (UniProt P00803); assay: as §1, with “0.02” for “0.0244”; outline: as §2
[26] = Hemolytic activity against human RBC at 100 uM after 45 mins by spectrophotometric method relative to control; assay type: ADME, cell-based, Erythrocyte; conditions: red blood cells (RBC), read-out: Activity
Outline: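 Hemolysis was tested using red blood cells from heparinized human blood.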

[27] = biological target: Signal peptidase I (Escherichia coli K-12) (UniProt P00803); assay: as §1, with “0.0005” for “0.0244”; outline: as §2
[28] = biological target: Signal peptidase I (Escherichia coli K-12) (UniProt P00803); assay: as §1, with “0.039” for “0.0244”; outline: as §2
[29] = biological target: Signal peptidase I (Escherichia coli K-12) (UniProt P00803); assay: as §1, with “0.078” for “0.0244”; outline: as §2
[30] = biological target: Signal peptidase I (Escherichia coli K-12) (UniProt P00803); assay: Potency index, ratio of decanoyl-PTANA-CHO IC50 to compound IC50 for full length Escherichia coli His6-tagged LepB expressed in Escherichia coli C43(DE3)
[31] = biological target: Signal peptidase I (Escherichia coli K-12) (UniProt P00803); assay: as §1, with “0.625” for “0.0244”; outline: as §2
[32] = biological target: Signal peptidase I (Escherichia coli K-12) (UniProt P00803); assay: as §1, with “1.25” for “0.0244”; outline: as §2
[33] = biological target: Signal peptidase I (Escherichia coli K-12) (UniProt P00803); assay: as §1, with “0.002” for “0.0244”; outline: as §2
[34] = biological target: Signal peptidase I (Escherichia coli K-12) (UniProt P00803); assay: Inhibition of full length Escherichia coli His6-tagged LepB expressed in Escherichia coli C43(DE3) assessed as residual activity at 2.5 uM using dabcyl-VEVGGTATAGAFSRPGLE-(EDANS) as substrate preincubated for 10 mins followed by substrate addition measured for 2 hrs by FRET assay relative to control; outline: as §2
[35] = biological target: Signal peptidase I (Escherichia coli K-12) (UniProt P00803); assay: as §1, with “0.001” for “0.0244”; outline: as §2
[36] = biological target: Signal peptidase I (Escherichia coli K-12) (UniProt P00803); assay: as §1, with “0.156” for “0.0244”; outline: as §2
[37] = biological target: Signal peptidase I (Escherichia coli K-12) (UniProt P00803); assay: as §1, with “0.313” for “0.0244”; outline: as §2
[38] = biological target: Signal peptidase I (Escherichia coli K-12) (UniProt P00803); assay: (§5) Inhibition of full length Escherichia coli His6-tagged LepB expressed in Escherichia coli C43(DE3) assessed as residual activity at 10 uM using dabcyl-VEVGGTATAGAFSRPGLE-(EDANS) as substrate preincubated for 10 mins followed by substrate addition measured for 2 hrs by FRET assay relative to control; outline: as §2
[39] = biological target: Signal peptidase I (Escherichia coli K-12) (UniProt P00803); assay: as §5, with “at 0.01” for “at 10”; outline: as §2
[40] = biological target: Signal peptidase I (Escherichia coli K-12) (UniProt P00803); assay: Inhibition of full length Escherichia coli His6-tagged LepB expressed in Escherichia coli C43(DE3) assessed as residual activity at 5 uM using dabcyl-VEVGGTATAGAFSRPGLE-(EDANS) as substrate preincubated for 10 mins followed by substrate addition measured for 2 hrs by FRET assay relative to control; outline: as §2

CC(O)[C@H](NC(=O)[C@@H]1CCCN1)C(=O)N[C@@H](C)C(=O)N[C@@H](CC(N)=O)C(=O)N[C@@H](C)B1O[C@@H]2C[C@@H]3C[C@@H](C3(C)C)[C@]2(C)O1 (single isomer, unassigned)
Activity [1]: 92.7%
MIC [2]: > 64 µg/mL
Activity [3]: 56.9%
MIC [4]: > 64 µg/mL
Activity [5]: 85.8%
MIC [6]: > 64 µg/mL
Activity [7]: 67.2%
Activity [8]: 90.7%
MIC [9]: > 64 µg/mL
Activity [10]: 95.4%
MIC [11]: > 64 µg/mL
inhibition [12]: > 50%
MIC [13]: > 64 µg/mL
Activity [14]: 35.6%
IC50 [15]: 26 µM
MIC [16]: > 64 µg/mL
IC50 at 72 h [17]: > 64 µM
Activity [18]: 88.6%
MIC [19]: > 64 µg/mL
Activity [20]: 25.1%
Activity [21]: 95%
Activity [22]: 96.7%
Activity [23]: 96%
Activity [24]: 95%

CCCCCCCCCC(=O)N1CCC[C@H]1C(=O)N[C@H](C(=O)N[C@@H](C)C(=O)N[C@@H](CC(N)=O)C(=O)N[C@@H](C)B1O[C@@H]2C[C@@H]3C[C@@H](C3(C)C)[C@]2(C)O1)[C@H](C)O
Activity [25]: 66.8%
hemolysis at 0.75 h, 100 µM [26]: 0.4%
MIC [2]: > 64 µg/mL
Activity [27]: 82.6%
MIC [4]: > 64 µg/mL
MIC [6]: 32 µg/mL (≈ 42.1 µM)
MIC [9]: > 64 µg/mL
Activity [28]: 47%
Activity [29]: 36.4%
MIC [11]: > 64 µg/mL
inhibition [12]: > 50%
Ratio IC50 [30]: 25
Activity [31]: 18.1%
MIC [13]: > 64 µg/mL
IC50 [15]: 0.048 µM
Activity [32]: 16.9%
MIC [16]: > 64 µg/mL
IC50 at 72 h [17]: 7.8 µM
Activity [33]: 81.9%
Activity [34]: 17.2%
Activity [35]: 84.5%
Activity [36]: 29.6%
MIC [19]: > 64 µg/mL
Activity [37]: 19.7%
Activity [38]: 0.084%
Activity [39]: 84.2%
Activity [40]: 10.6%
